What all share (format): functional, organism-based
The subject of assay [1] is Carnation ringspot virus. The assay can be described thus: Antiviral activity against Carnation ringspot virus infected compound-treated sap in Saponaria vaccaria at 5% incubated for 60 secs prior to inoculation measured after 6 weeks in green house conditions by non-isotopic molecular hybridisation assay. The gist of the method:
(§1)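 Infected leaves ground in 30 mM phosphate buffer pH 7.0 with 0.5% PVP (1 g/5 ml) and clarified. Sap mixed 1:1 with chemical solution for 60 s; listed concentrations are final, after extract dilution. Buffer-only sap served as control. Treated sap rub-inoculated with carborundum onto three S. vaccaria cv. 'Pink Beauty' plants. Plants held in a greenhouse up to 6 weeks; infection scored by non-isotopic hybridisation.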

In assay [2] the test system is Carnation Italian ringspot virus. As to the kind of experiment: Antiviral activity against Carnation Italian ringspot virus infected as compound-treated sap in Saponaria vaccaria at 5% incubated for 60 secs prior to inoculation measured after 6 weeks in green house conditions by non-isotopic molecular hybridisation assay. The gist of the method: as §1
Assay [3] relates to Carnation vein mottle virus. The assay can be described thus: Antiviral activity against Carnation vein mottle virus infected compound-treated sap in Saponaria vaccaria at 5% incubated for 60 secs prior to inoculation measured after 6 weeks in green house conditions by non-isotopic molecular hybridisation assay. The method, boiled down: as §1
Assay [4] concerns Carnation mottle virus. The assay can be described thus: Antiviral activity against Carnation mottle virus infected compound-treated sap in Saponaria vaccaria at 5% incubated for 60 secs prior to inoculation measured after 6 weeks in green house conditions by non-isotopic molecular hybridisation assay. The method, boiled down: as §1
Assay [5] has as its system Carnation latent virus. As to the kind of experiment: Antiviral activity against Carnation latent virus infected compound-treated sap in Saponaria vaccaria at 5% incubated for 60 secs prior to inoculation measured after 6 weeks in green house conditions by non-isotopic molecular hybridisation assay. The gist of the method: as §1
Assay [6] has as its system Carnation etched ring virus. As to the kind of experiment: Antiviral activity against Carnation etched ring virus infected compound-treated sap in Saponaria vaccaria at 5% incubated for 60 secs prior to inoculation measured after 6 weeks in green house conditions by non-isotopic molecular hybridisation assay. The gist of the method:
as §1

The test system of assay [7] is Carnation etched ring virus. The assay can be described thus: Antiviral activity against Carnation etched ring virus infected compound-treated sap in Saponaria vaccaria at 3% incubated for 60 secs prior to inoculation measured after 6 weeks in green house conditions by non-isotopic molecular hybridisation assay. The method, boiled down: as §1
Assay [8] concerns Carnation ringspot virus. The assay can be described thus: Antiviral activity against Carnation ringspot virus infected compound-treated sap in Saponaria vaccaria at 7% incubated for 60 secs prior to inoculation measured after 6 weeks in green house conditions by non-isotopic molecular hybridisation assay. The gist of the method:
as §1

Assay [9] relates to Carnation ringspot virus. As to the kind of experiment: Antiviral activity against Carnation ringspot virus infected compound-treated sap in Saponaria vaccaria at 3% incubated for 60 secs prior to inoculation measured after 6 weeks in green house conditions by non-isotopic molecular hybridisation assay. The method, boiled down: as §1
The test system of assay [10] is Carnation mottle virus. As to the kind of experiment: Antiviral activity against Carnation mottle virus infected compound-treated sap in Saponaria vaccaria at 7% incubated for 60 secs prior to inoculation measured after 6 weeks in green house conditions by non-isotopic molecular hybridisation assay. The method, boiled down: as §1
The test system of assay [11] is Carnation vein mottle virus. As to the kind of experiment: Antiviral activity against Carnation vein mottle virus infected compound-treated sap in Saponaria vaccaria at 3% incubated for 60 secs prior to inoculation measured after 6 weeks in green house conditions by non-isotopic molecular hybridisation assay. The gist of the method: as §1
Assay [12] deals with Carnation vein mottle virus. The assay can be described thus: Antiviral activity against Carnation vein mottle virus infected compound-treated sap in Saponaria vaccaria at 7% incubated for 60 secs prior to inoculation measured after 6 weeks in green house conditions by non-isotopic molecular hybridisation assay. The method, boiled down: as §1
Assay [13] deals with Carnation latent virus. The assay can be described thus: Antiviral activity against Carnation latent virus infected compound-treated sap in Saponaria vaccaria at 3% incubated for 60 secs prior to inoculation measured after 6 weeks in green house conditions by non-isotopic molecular hybridisation assay. The gist of the method:
as §1

Assay [14] concerns Carnation mottle virus. The assay can be described thus: Antiviral activity against Carnation mottle virus infected compound-treated sap in Saponaria vaccaria at 3% incubated for 60 secs prior to inoculation measured after 6 weeks in green house conditions by non-isotopic molecular hybridisation assay. The gist of the method:
as §1

Assay [15] has as its system Carnation latent virus. The assay can be described thus: Antiviral activity against Carnation latent virus infected compound-treated sap in Saponaria vaccaria at 7% incubated for 60 secs prior to inoculation measured after 6 weeks in green house conditions by non-isotopic molecular hybridisation assay. The method, boiled down: as §1
The subject of assay [16] is Carnation etched ring virus. As to the kind of experiment: Antiviral activity against Carnation etched ring virus infected compound-treated sap in Saponaria vaccaria at 7% incubated for 60 secs prior to inoculation measured after 6 weeks in green house conditions by non-isotopic molecular hybridisation assay. The gist of the method:
as §1

The subject of assay [17] is Carnation Italian ringspot virus. As to the kind of experiment: Antiviral activity against Carnation Italian ringspot virus infected compound-treated sap in Saponaria vaccaria at 7% incubated for 60 secs prior to inoculation measured after 6 weeks in green house conditions by non-isotopic molecular hybridisation assay. The method, boiled down: as §1
Assay [18] has the same test system. As to the kind of experiment: Antiviral activity against Carnation Italian ringspot virus infected as compound-treated sap in Saponaria vaccaria at 3% incubated for 60 secs prior to inoculation measured after 6 weeks in green house conditions by non-isotopic molecular hybridisation assay. The method, boiled down:
as §1

Calls of active or inactive are those of the source. No cut-off for these calls is given here.

Activity data for two compounds are collected here from ChEMBL document CHEMBL3046809, “Plant tissue distribution and chemical inactivation of six carnation viruses” (Crop Prot, 2007).

In the case of `O=P([O-])([O-])O.[Na+].[Na+]`, the result in [1], in assay [2], in [4], in assay [5] and in assay [6] was inactive. The result in assay [3] was Active.
With `OCl`, the result in assay [7], in assay [8], in assay [10], in assay [11], in assay [12] and in assay [13] was Active. Moreover, the result in assay [15], in assay [2], in [3], in [16], in [17] and in assay [5] was Active. For the same compound, the outcome in assay [6] was Active. In addition, the outcome in assay [9], in [1], in [14], in assay [4] and in [18] was inactive.
